Test results taken from article PMC11109934 (RSC Medicinal Chemistry, 2024).

Key:
GL261-Luc cells = assay: xCELLigence real time monitoring of cell proliferation, GL261-Luc; format: cell-based, mouse; settings: for reduction of cell index: 72 hours
[1] = tested on: primary cultured mouse astrocytes; assay: xCELLigence real time monitoring of cell proliferation, primary mouse astrocytes; format: cell-based; settings: for reduction of cell index: primary cultured mouse astrocytes, after 72 hours
BxPC3 cells = assay: xCELLigence real time monitoring of cell proliferation, BxPC3; format: cell-based, human
[2] = tested on: caspase 3/7 activation in GL261-Luc cells; assay: Caspase 3/7 assay, GL261-Luc; format: cell-based, mouse; settings: 72 hours; for increase in caspase 3/7 activation (apoptosis): 256 μM
In short: (§1)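 BxPC3 (5 × 10^3/well) or GL261-Luc (3 × 10^3/well) cells in DMEM, 10% FBS, 1% pen-strep-glutamine. After 24 h, exposed to test compound for 72 h in medium with 0.1% DMSO final. CellEvent caspase-3/7 green reagent added for 1 h at 37 °C. Whole-well fluorescence imaged (Ex 488/Em 520). Cells then fixed (3.7% PFA), permeabilised (0.3% Triton X-100), BSA-blocked and stained with CellTag 700 (Ex 685/Em 720). Caspase signal normalised to cell number, then expressed as fold over control. At least 3 independent experiments, at least 4 replicates each.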

[3] = tested on: BxPC3 human pancreatic cancer cells; assay: CyQUANT viability assay, BxPC3; format: cell-based; settings: 72 hours, compared to the control
In short: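 BxPC3 cells (DMEM, 10% FBS, 1% pen-strep-glutamine; passages 10–20) were seeded at 5 × 10^3/well. After 24 h they were exposed to test compound for 72 h, with 0.1% DMSO final. Medium was removed, then CyQUANT Direct nucleic acid stain plus background suppressor in HBSS was added for 1 h at 37 °C. Whole-well fluorescence was laser-scanned (Ex 488/Em 520, 100 μm pixels) and normalised to control (100% viability). At least 3 independent experiments, at least 4 replicates each.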

[4] = tested on: caspase 3/7 activation in BxPC3 cells; assay: Caspase 3/7 assay, BxPC3; format: cell-based, human; settings: 72 hours; for increase in caspase 3/7 activation (apoptosis): 256 μM
In short: as §1

[5] = BxPC3 cells, 128 μM, after 72 hours, compared to the control
[6] = 128 μM, normalised to cell number (CellTag 700)

Structure (SMILES) | increase in caspase 3/7 activation (apoptosis) [2] | reduction of cell index (GL261-Luc cells; 256 μM) | reduction of cell index ([1]; 256 μM) | reduction of cell index (BxPC3 cells; BxPC3 cells, 256 μM, 72 hours) | reduction of viability (CyQUANT) ([3]; 256 μM) | increase in caspase 3/7 activation (apoptosis) [4] | reduction of cell index (GL261-Luc cells; 128 μM) | reduction of cell index ([1]; 128 μM) | reduction of cell index (BxPC3 cells; [5]) | reduction of viability (CyQUANT) ([3]; 128 μM) | other results
Oc1cccc2ccccc12 [1-naphthol, 1-Naphthol] | – | – | – | – | – | – | – | – | – | – | time until cytotoxicity began (GL261-Luc cells; 128 μM): 28 h
Oc1ccc2ccccc2c1 [2-naphthol] | – | – | – | – | – | – | – | – | – | – | time until cell index declined ([1]; primary cultured astrocytes, 128 μM): ≤ 4 h; activity in real-time xCELLigence experiments (BxPC3 cells; 16 μM): notable activity; time until cell index declined (BxPC3 cells; BxPC3 cells, 128 μM): 8 h; ED50 (cell index) (BxPC3 cells; BxPC3 cells, 72-hour exposure time, xCELLigence): 21 µM; fold greater cytotoxicity than 1-naphthol (BxPC3 cells; BxPC3 cells, real time xCELLigence monitoring): 4 fold
C[C@H](N)C(=O)OCc1ccccc1 [L-alanine benzyl ester] | no significant increase | no significant effect | 11–17% | no significant effect | no significant effect | no significant increase | – | – | – | – | –
CC(C)OC(=O)[C@H](C)N [L-alanine isopropyl ester] | no significant increase | no significant effect | 11–17% | no significant effect | no significant effect | no significant increase | – | – | – | – | –
Oc1ccccc1 [phenol] | – | – | – | – | – | – | no significant effect | 11–17% | no significant effect | no significant effect | –
OCc1ccccc1O [salicyl alcohol] | – | – | – | – | – | – | no significant effect | 11–17% | no significant effect | no significant effect | increase in caspase 3/7 activation [2, 6]: no effect; increase in caspase 3/7 activation [4, 6]: no effect
